{"source": "ChEMBL document CHEMBL2176883", "about": "“Aminopiperidine sulfonamide Cav2.2 channel inhibitors for the treatment of chronic pain” (J Med Chem, 2012)", "key": {"[1]": {"molecular_target": "T1, Voltage-dependent N-type calcium channel subunit alpha-1B (Homo sapiens, UniProt Q00975)", "assay": "Inhibition of Cav2.2 expressed HEK293 cells assessed as inhibition of calcium flux by FLIPR assay in presence of 30 mM of potassium", "format": "cell-based", "summary_of_the_method": "(§1)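 Calcium influx was read with a calcium-sensitive dye on FLIPR Tetra in CBK cells expressing α1B-1, α2-δ and β3a with Kir2.3. Cells were preincubated with compound in 30 mM K+, then channels were opened by 1:1 addition of 140 mM K+ solution. Compounds were screened at 1 μM, then titrated over 10 points (0.001–30 μM) in quadruplicate, mean ± SD. Values are averages of n ≥ 3.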"}, "[2]": {"molecular_target": "T1, Voltage-dependent N-type calcium channel subunit alpha-1B", "assay": "Inhibition of Cav2.2 expressed HEK293 cells assessed as inhibition of calcium flux at 1 uM by FLIPR assay", "format": "cell-based", "summary_of_the_method": "as §1"}, "[3]": {"molecular_target": "T1, Voltage-dependent N-type calcium channel subunit alpha-1B", "assay": "Inhibition of Cav2.2 expressed HEK293 cells assessed as inhibition of calcium flux by FLIPR assay in presence of 4 mM of potassium", "format": "cell-based", "summary_of_the_method": "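HEK-293-derived CBK cells coexpress α1B-1, α2-δ and β3a with Kir2.3. Compound was incubated in 4 mM K+ bath, holding about −90 mV. Ca2+ influx was read with a Ca-sensitive dye on FLIPR Tetra. Ten-point titrations ran 0.001–30 μM in quadruplicate, averaged ± SD to give IC50.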"}, "hERG [4]": {"molecular_target": "T2, hERG (Homo sapiens, UniProt Q12809)", "T2 sequence (Q12809 whole entry)": "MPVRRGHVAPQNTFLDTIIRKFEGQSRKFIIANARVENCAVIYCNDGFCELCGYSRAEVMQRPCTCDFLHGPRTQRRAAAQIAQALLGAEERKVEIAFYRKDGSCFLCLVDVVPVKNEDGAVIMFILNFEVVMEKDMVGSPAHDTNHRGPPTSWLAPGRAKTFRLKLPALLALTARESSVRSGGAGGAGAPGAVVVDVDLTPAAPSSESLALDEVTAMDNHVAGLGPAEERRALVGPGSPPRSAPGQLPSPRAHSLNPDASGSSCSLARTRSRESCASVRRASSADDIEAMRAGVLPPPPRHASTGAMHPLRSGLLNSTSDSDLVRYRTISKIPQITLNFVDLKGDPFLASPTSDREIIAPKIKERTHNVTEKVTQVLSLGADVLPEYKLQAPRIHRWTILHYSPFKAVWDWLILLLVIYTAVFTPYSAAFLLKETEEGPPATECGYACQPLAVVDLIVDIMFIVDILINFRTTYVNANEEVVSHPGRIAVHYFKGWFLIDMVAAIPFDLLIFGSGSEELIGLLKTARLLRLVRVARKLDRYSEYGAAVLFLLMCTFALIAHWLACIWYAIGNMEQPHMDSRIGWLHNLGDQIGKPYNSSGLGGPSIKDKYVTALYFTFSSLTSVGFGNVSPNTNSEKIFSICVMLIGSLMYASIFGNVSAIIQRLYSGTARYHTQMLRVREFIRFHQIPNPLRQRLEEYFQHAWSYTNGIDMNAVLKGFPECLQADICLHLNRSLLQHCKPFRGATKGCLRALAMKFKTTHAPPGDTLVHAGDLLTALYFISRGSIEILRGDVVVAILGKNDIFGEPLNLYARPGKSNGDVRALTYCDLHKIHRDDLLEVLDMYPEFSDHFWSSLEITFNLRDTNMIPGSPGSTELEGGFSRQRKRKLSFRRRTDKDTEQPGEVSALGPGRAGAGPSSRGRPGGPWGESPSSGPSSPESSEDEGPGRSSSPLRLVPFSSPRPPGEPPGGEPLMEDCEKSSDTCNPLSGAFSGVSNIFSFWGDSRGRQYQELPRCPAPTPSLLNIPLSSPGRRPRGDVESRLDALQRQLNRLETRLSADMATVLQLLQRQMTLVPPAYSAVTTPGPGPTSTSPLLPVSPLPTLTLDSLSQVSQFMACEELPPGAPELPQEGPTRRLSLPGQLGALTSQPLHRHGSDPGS", "assay": "Displacement of [35S]-MK-0499 from human ERG at 10 uM", "details": "probe [35S]-MK-0499", "summary_of_the_method": "(§2)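 hERG binding was measured as displacement of 35S-labeled MK-0499 at single test concentrations.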"}, "[5]": {"assay": "Oral bioavailability in rat at 3 mg/kg", "format": "ADME, organism-based", "details": "in vivo", "summary_of_the_method": "(§3)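 Rat pharmacokinetics from iv and po arms: 0.6 mg/kg iv with 1.8 mg/kg po, or 1 mg/kg iv with 3 mg/kg po. AUC was normalized to po dose (μM·h·kg/mg). Clearance (mL/min/kg) and half-life come from the iv arm, and F% is oral bioavailability.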"}, "Rattus norvegicus [6]": {"test_system": "Rattus norvegicus", "assay": "Antinociceptive activity in rat assessed as reversal of complete Freund's adjuvant-induced pain at 30 mg/kg, po after 1 hr", "format": "functional", "summary_of_the_method": "(§4)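 In the rat CFA inflammatory pain model, compound was given orally at 30 mg/kg and allodynia was read at 1 and 3 h postdose. Average % reversal = (postdose − predose)/(preinjury − predose) for each rat, n = 6. Plasma exposure at 3 h was measured in satellite rats (n = 2).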"}, "Cav1.2 [7]": {"molecular_target": "T3, Cav1.2 (Homo sapiens, UniProt Q13936)", "T3 sequence (Q13936 whole entry)": "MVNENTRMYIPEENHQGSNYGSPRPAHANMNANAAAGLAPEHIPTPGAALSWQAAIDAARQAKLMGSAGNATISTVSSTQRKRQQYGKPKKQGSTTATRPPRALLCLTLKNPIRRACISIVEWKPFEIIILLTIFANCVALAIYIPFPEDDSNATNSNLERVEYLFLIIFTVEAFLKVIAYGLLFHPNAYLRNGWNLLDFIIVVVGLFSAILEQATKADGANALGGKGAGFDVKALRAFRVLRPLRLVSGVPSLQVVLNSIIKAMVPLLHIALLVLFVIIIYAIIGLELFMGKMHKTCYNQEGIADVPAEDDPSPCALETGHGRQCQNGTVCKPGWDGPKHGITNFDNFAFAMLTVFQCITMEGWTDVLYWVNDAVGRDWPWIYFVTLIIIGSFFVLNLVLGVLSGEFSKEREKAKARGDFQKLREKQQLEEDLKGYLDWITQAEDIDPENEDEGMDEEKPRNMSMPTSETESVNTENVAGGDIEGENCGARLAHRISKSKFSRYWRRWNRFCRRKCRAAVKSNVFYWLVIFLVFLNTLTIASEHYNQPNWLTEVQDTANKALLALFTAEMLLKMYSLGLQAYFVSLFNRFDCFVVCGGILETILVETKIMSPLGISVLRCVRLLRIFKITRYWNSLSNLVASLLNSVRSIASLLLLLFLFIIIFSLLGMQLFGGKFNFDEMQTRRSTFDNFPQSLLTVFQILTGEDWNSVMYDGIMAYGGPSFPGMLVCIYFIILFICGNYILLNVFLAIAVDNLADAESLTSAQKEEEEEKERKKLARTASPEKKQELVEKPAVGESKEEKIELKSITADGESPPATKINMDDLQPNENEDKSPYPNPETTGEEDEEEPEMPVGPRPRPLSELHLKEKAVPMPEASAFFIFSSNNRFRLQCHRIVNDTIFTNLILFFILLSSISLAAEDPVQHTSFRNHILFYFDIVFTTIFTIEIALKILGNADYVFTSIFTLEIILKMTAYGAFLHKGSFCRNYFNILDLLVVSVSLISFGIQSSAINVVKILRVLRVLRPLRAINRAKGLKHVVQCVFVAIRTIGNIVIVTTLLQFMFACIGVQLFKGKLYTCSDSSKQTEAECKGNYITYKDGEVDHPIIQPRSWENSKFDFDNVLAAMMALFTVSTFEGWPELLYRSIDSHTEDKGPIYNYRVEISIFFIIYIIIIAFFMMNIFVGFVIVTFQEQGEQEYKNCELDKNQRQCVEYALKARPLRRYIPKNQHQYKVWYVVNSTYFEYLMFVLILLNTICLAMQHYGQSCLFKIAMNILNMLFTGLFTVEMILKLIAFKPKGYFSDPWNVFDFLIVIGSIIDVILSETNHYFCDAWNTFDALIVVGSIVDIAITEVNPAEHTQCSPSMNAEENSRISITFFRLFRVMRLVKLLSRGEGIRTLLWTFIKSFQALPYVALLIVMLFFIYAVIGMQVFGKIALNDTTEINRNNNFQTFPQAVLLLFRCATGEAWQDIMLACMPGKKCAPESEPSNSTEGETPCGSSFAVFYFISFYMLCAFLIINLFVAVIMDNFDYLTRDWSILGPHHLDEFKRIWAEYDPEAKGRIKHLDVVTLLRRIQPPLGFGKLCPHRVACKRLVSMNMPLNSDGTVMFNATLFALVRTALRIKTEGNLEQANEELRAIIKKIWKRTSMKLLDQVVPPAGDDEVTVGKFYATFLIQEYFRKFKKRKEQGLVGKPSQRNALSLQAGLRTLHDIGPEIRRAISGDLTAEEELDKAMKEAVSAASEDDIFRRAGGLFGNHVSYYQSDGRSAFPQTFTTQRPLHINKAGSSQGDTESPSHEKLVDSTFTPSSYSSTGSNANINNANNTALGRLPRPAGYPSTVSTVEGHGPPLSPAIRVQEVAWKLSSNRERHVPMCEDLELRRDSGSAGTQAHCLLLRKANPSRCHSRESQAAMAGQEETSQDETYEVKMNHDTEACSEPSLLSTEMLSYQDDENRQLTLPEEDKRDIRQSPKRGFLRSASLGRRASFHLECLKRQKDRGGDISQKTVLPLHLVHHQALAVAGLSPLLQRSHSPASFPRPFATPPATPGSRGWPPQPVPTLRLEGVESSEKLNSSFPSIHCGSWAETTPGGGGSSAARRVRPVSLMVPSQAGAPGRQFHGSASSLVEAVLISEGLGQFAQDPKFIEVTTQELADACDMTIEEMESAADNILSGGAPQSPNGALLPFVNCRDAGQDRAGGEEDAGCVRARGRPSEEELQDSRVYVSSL", "assay": "Inhibition of Cav1.2 assessed as inhibition of calcium flux at 3 uM by cell based FLIPR assay", "summary_of_the_method": "(§5)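 Cav1.2 counterscreen using a related calcium-influx FLIPR assay, run as % inhibition at single concentrations or as a titration.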"}, "[8]": {"assay": "Plasma clearance in rat at 3 mg/kg, po and 1 mg/kg, iv", "format": "ADME, organism-based", "summary_of_the_method": "as §3"}, "[9]": {"assay": "Half life in rat at 3 mg/kg, po and 1 mg/kg, iv", "format": "ADME, organism-based", "details": "in vivo", "summary_of_the_method": "as §3"}, "[10]": {"assay": "Metabolic stability in rat liver microsomes assessed as compound remaining at 1 uM after 1 hr", "format": "ADME, Microsome", "details": "read-out: Stability", "summary_of_the_method": "(§6)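 Compound at 1 μM was incubated with human or rat liver microsomes (1 mg/mL) for 1 h, and the percentage of parent remaining was determined.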"}, "hERG [11]": {"molecular_target": "T2, hERG", "assay": "Displacement of [35S]-MK-0499 from human ERG at 1 uM", "details": "probe [35S]-MK-0499", "summary_of_the_method": "as §2"}, "Rattus norvegicus [12]": {"test_system": "Rattus norvegicus", "assay": "Antinociceptive activity in rat assessed as reversal of complete Freund's adjuvant-induced pain at 30 mg/kg, po after 3 hrs", "format": "functional", "summary_of_the_method": "as §4"}, "[13]": {"assay": "Metabolic stability in human liver microsomes assessed as compound remaining at 1 uM after 1 hr", "format": "ADME, Microsome", "details": "read-out: Stability", "summary_of_the_method": "as §6"}, "Rattus norvegicus [14]": {"test_system": "Rattus norvegicus", "assay": "Dose normalized AUC in rat at 3 mg/kg, po and 1 mg/kg, iv", "format": "ADME, organism-based", "details": "in vivo", "summary_of_the_method": "as §3"}, "[15]": {"assay": "Plasma concentration in rat complete Freund's adjuvant-induced pain model at 30 mg/kg, po after 3 hrs", "format": "ADME, organism-based", "parameters": "dose 30 mg/kg, route oral", "summary_of_the_method": "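Satellite rats in CFA inflammatory pain study, 30 mg/kg po; plasma exposure (μM) at 3 h, n = 2, standard deviation.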"}, "Cav1.2 [16]": {"molecular_target": "T3, Cav1.2", "assay": "Inhibition of Cav1.2 assessed as inhibition of calcium flux at 1 uM by cell based FLIPR assay", "summary_of_the_method": "as §5"}, "Rattus norvegicus [17]": {"test_system": "Rattus norvegicus", "assay": "Analgesic activity in rat SNL neuropathic pain model assessed as reversal of mechanical allodynia at 10 mg/kg, po after 1 hr", "format": "functional"}, "Rattus norvegicus [18]": {"test_system": "Rattus norvegicus", "assay": "Antinociceptive activity in rat assessed as reversal of complete Freund's adjuvant-induced pain at 10 mg/kg, po after 3 hrs", "format": "functional", "summary_of_the_method": "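Rats had complete Freund's adjuvant-induced inflammatory pain and got oral dosing. Allodynia was read at 1 and 3 h postdose. Percent reversal per rat = (postdose − predose)/(preinjury − predose). Groups had at least six animals, reported as mean + SEM.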"}}}
{"smiles": "CS(=O)(=O)c1ccc(F)cc1C(=O)N1CCC(N(C2CC2)S(=O)(=O)c2cccc(OC(F)(F)F)c2)CC1", "values": [{"measurement": "IC50", "setting": "[1]", "result": 1100, "unit": "nM"}]}
{"smiles": "CS(=O)(=O)c1cccc(S(=O)(=O)N(C2CC2)C2CCN(C(=O)c3cc(F)ccc3S(C)(=O)=O)CC2)c1", "values": [{"measurement": "inhibition", "setting": "[2]", "result": 0, "unit": "%"}]}
{"smiles": "C[C@@H](O)[C@@H]1NC(=O)[C@H](Cc2ccc(O)cc2)NC(=O)[C@@H]2C[C@@H](O)CN2C(=O)[C@H](CC(N)=O)NC(=O)[C@@H]2CSSC[C@@H]3NC(=O)[C@H](CO)NC(=O)[C@H](CO)NC(=O)CNC(=O)[C@@H]4C[C@@H](O)CN4C(=O)[C@H](CO)NC(=O)[C@H](CCCCN)NC(=O)[C@@H](N)CSSC[C@H](NC(=O)[C@H](CSSC[C@@H](C(=O)N[C@@H](Cc4ccc(O)cc4)C(N)=O)NC(=O)[C@H](CCCN=C(N)N)NC(=O)[C@H](CCCCN)NC1=O)NC(=O)[C@H](CC(N)=O)NC(=O)[C@H](Cc1ccc(O)cc1)NC(=O)[C@H](CO)NC(=O)[C@H]([C@@H](C)O)NC(=O)[C@@H]1C[C@@H](O)CN1C(=O)[C@H](CO)NC3=O)C(=O)N[C@@H](CCCN=C(N)N)C(=O)N[C@@H](CO)C(=O)N2", "values": [{"measurement": "IC50", "setting": "[1]", "result": 40, "unit": "nM"}, {"measurement": "IC50", "setting": "[3]", "result": 20, "unit": "nM"}]}
{"smiles": "CS(=O)(=O)c1ccccc1C(=O)N1CCC(N(C2CC2)S(=O)(=O)c2cccc(C(F)(F)F)c2)CC1", "values": [{"measurement": "inhibition at 10 µM", "setting": "hERG [4]", "result": 67, "unit": "%"}, {"measurement": "IC50", "setting": "[1]", "result": 660, "unit": "nM"}, {"measurement": "bioavailability", "setting": "[5]", "result": 100, "unit": "%"}, {"measurement": "Activity", "setting": "Rattus norvegicus [6]", "result": 47, "unit": "%"}, {"measurement": "inhibition at 3 µM", "setting": "Cav1.2 [7]", "result": 39, "unit": "%"}, {"measurement": "clearance", "setting": "[8]", "result": 36, "unit": "mL/min/kg"}, {"measurement": "half-life", "setting": "[9]", "result": 54.6, "unit": "min"}, {"measurement": "remaining at 1 h, 1 µM", "setting": "[10]", "result": 45, "unit": "%"}, {"measurement": "inhibition at 1 µM", "setting": "hERG [11]", "result": 1, "unit": "%"}, {"measurement": "Activity", "setting": "Rattus norvegicus [12]", "result": 45, "unit": "%"}, {"measurement": "remaining at 1 h, 1 µM", "setting": "[13]", "result": 73, "unit": "%"}, {"measurement": "AUC/dose", "setting": "Rattus norvegicus [14]", "result": 1.06, "unit": "µM·kg·h/mg"}, {"measurement": "concentration at 3 h", "setting": "[15]", "result": 2400, "unit": "nM"}, {"measurement": "inhibition at 1 µM", "setting": "Cav1.2 [16]", "result": 19, "unit": "%"}]}
{"smiles": "CS(=O)(=O)c1cccc(C(=O)N2CCC(N(C3CC3)S(=O)(=O)c3cccc(C(F)(F)F)c3)CC2)c1", "values": [{"measurement": "inhibition", "setting": "[2]", "result": 15, "unit": "%"}]}
{"smiles": "COc1cccc(OC)c1CN1CCC(N(C2CC2)S(=O)(=O)c2cccc(C(F)(F)F)c2)CC1", "values": [{"measurement": "IC50", "setting": "[1]", "result": 60, "unit": "nM"}, {"measurement": "inhibition at 1 µM", "setting": "hERG [11]", "result": 70, "unit": "%"}]}
{"smiles": "O=C(c1ccc(OC(F)(F)F)cc1)N1CCC(N(C2CC2)S(=O)(=O)c2cccc(C(F)(F)F)c2)CC1", "values": [{"measurement": "inhibition at 10 µM", "setting": "hERG [4]", "result": 77, "unit": "%"}, {"measurement": "IC50", "setting": "[1]", "result": 300, "unit": "nM"}, {"measurement": "inhibition at 3 µM", "setting": "Cav1.2 [7]", "result": 88, "unit": "%"}, {"measurement": "inhibition at 1 µM", "setting": "hERG [11]", "result": 0, "unit": "%"}, {"measurement": "inhibition at 1 µM", "setting": "Cav1.2 [16]", "result": 73, "unit": "%"}]}
{"smiles": "COC(=O)c1cccc(C(=O)N2CCC(N(C3CC3)S(=O)(=O)c3cccc(C(F)(F)F)c3)CC2)c1", "values": [{"measurement": "inhibition at 10 µM", "setting": "hERG [4]", "result": 66, "unit": "%"}, {"measurement": "IC50", "setting": "[1]", "result": 380, "unit": "nM"}, {"measurement": "inhibition at 1 µM", "setting": "hERG [11]", "result": 2.4, "unit": "%"}]}
{"smiles": "COc1ccc2cc([C@H](C)C(=O)O)ccc2c1", "note": "[NAPROXEN]", "values": [{"measurement": "Activity", "setting": "Rattus norvegicus [17]", "result": 47, "unit": "%"}]}
{"smiles": "CS(=O)(=O)c1ccc(C(=O)N2CCC(N(C3CC3)S(=O)(=O)c3cccc(C(F)(F)F)c3)CC2)cc1", "values": [{"measurement": "inhibition", "setting": "[2]", "result": 52, "unit": "%"}]}
{"smiles": "CS(=O)(=O)c1ccc(F)cc1C(=O)N1CCC(N(C2CC2)S(=O)(=O)c2cc(C(F)(F)F)ccc2F)CC1", "values": [{"measurement": "IC50", "setting": "[1]", "result": 2500, "unit": "nM"}]}
{"smiles": "O=C(c1cccc(OC(F)(F)F)c1)N1CCC(N(C2CC2)S(=O)(=O)c2cccc(C(F)(F)F)c2)CC1", "values": [{"measurement": "inhibition at 10 µM", "setting": "hERG [4]", "result": 72, "unit": "%"}, {"measurement": "IC50", "setting": "[1]", "result": 370, "unit": "nM"}, {"measurement": "inhibition at 3 µM", "setting": "Cav1.2 [7]", "result": 78, "unit": "%"}, {"measurement": "inhibition at 1 µM", "setting": "hERG [11]", "result": 4, "unit": "%"}, {"measurement": "inhibition at 1 µM", "setting": "Cav1.2 [16]", "result": 60, "unit": "%"}]}
{"smiles": "CC(C)C[C@H](CN)CC(=O)O", "note": "[PREGABALIN]", "values": [{"measurement": "Activity", "setting": "Rattus norvegicus [18]", "result": 58, "unit": "%"}]}
